The text below walks through data of article PMC7321800 (Journal of immunology (Baltimore, Md. : 1950), 2020).

Converted amounts (≈) assume the structure as drawn. “And” between values parts separate entries of the source, which are not always exact repeats. Identical values can stand only once. “Also recorded” adds a separate entry of the source. Like-named read-outs stand apart in the source and are kept apart here.

Data set [1] deals with N. gonorrhoeae F62 ΔlgtD. Kind of data set: Serum bactericidal assay with pooled normal human serum. It counts as cell-based, Neisseria gonorrhoeae. To be noted: CMP-NulO added 15 min before or 15 min after CMP-Neu5Ac; 3.3% and 10% NHS.
The target in data set [2] is T1, N. gonorrhoeae LOS sialyltransferase (Lst) (Neisseria gonorrhoeae, UniProt P72074). Kind of data set: Utilization of CMP-NulO as substrate by LOS sialyltransferase. The conditions noted are these: transfer of NulO to LNnT LOS. It counts as biochemical.
The target of data set [3] is T1, N. gonorrhoeae LOS sialyltransferase (Lst). To be noted: tested as CMP salts; cited from earlier work.
Data set [4] relates to FH purified from human plasma. The conditions noted are these: compared with Neu5Ac; cited from earlier work.
The test system of data set [5] is N. gonorrhoeae. The conditions noted are these: cited from earlier work; for Eradication of oropharyngeal infection: men who have sex with men and commercial sex workers.
For data set [6], the system named is N. gonorrhoeae strain H041. Kind of data set: Mouse vaginal colonization model, human FH/C4BP transgenic mice. It counts as in vivo. In short, it runs like this: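 Premarin-treated human FH/C4BP transgenic BALB/c mice, 6-8 weeks old and in diestrus, were infected intravaginally with strain H041 (n=6/group). Test compound was given intravaginally once daily, starting 2 h before infection; the 10 µg dose was given as 1 mg/ml in sterile H2O. Saline was the vehicle control. Bacterial burden was followed over time, and areas under the curve were compared by nonparametric rank sum test.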

For data set [7], the system named is N. gonorrhoeae H041. Kind of data set: Mouse vaginal colonization model, wild-type BALB/c mice. It counts as in vivo. The conditions noted are these: strain H041; for Efficacy in clearing gonococcal colonization: 10 µg intravaginally daily, wild-type BALB/c mice; for First day with significantly lower CFU counts than saline control: 10 µg/d intravaginally, two-way ANOVA, Dunnett.

Data set [8] deals with N. gonorrhoeae. Briefly: Mouse vaginal colonization model, Cmah−/− mice. It counts as in vivo.
Data set [9] is described as follows: Stability of CMP-NulOs in solution. It counts as physicochemical.
The subject of data set [10] is N. gonorrhoeae H041. The conditions noted are these: intravaginal administration; cited from earlier work.
Data set [11] has as its system N. gonorrhoeae. To be noted: cited from earlier work.
For data set [12], the system named is N. gonorrhoeae F62 ΔlgtD. Briefly: Silver-stained SDS-PAGE of LOS. It counts as cell-based, Neisseria gonorrhoeae. The conditions noted are these: media containing CMP-NulO 100 µg/ml. A digest of the protocol:
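F62 ΔlgtD was grown in liquid media with or without test compound. Protease K-treated (100 µg/ml) lysates were run on 16.5% Tris-Tricine gels with Tris-Tricine cathode buffer, and LOS was silver-stained. Slower LOS mobility than bacteria grown without test compound was taken to indicate NulO addition.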

In data set [13] the test system is FH purified from human plasma. Briefly: Factor H binding to bacteria by flow cytometry. To be noted: for FH binding (fluorescence) relative to that seen with Neu5Ac substituted LOS / Decrease in FH binding fluorescence relative to Neu5Ac: NulO capped LNnT LOS.
Data set [14] relates to N. gonorrhoeae F62 ΔlgtD. To be noted: bacteria fed with the CMP salts; cited from earlier work.
The mark [15] stands for this setting: F62 ΔlgtD grown with the CMP-NulO.

T1 sequence (P72074 whole entry): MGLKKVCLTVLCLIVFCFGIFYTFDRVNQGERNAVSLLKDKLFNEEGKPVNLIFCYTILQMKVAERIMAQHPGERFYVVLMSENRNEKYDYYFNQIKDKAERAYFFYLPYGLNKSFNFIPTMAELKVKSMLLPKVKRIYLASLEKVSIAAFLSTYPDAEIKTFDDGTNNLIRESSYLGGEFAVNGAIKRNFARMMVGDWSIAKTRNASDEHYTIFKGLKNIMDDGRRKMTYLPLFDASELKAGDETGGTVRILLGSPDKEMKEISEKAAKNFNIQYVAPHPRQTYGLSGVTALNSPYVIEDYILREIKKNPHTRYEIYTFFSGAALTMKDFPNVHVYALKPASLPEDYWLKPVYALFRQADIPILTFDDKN

Take `[N-]=[N+]=N[C@@H](C1O[C@](OP(=O)(O)OC[C@H]2O[C@@H](n3ccc(N)nc3=O)C(O)C2O)(C(=O)O)CC(O)[C@H]1O)[C@H](O)CO` (stereo partly drawn) [CMP-Kdn7N3]: the “Prevention of Neu5Ac-mediated serum resistance” value (“Prevention” below) in the data set on N. gonorrhoeae F62 ΔlgtD [1] is given as “ineffective in preventing CMP-Neu5Ac-mediated serum resistance”. Also, the “Substrate for Lst” value in data set [2] is listed as “served as substrates for Lst”.

Consider `CO[C@H](CO)[C@@H](O)[C@@H]1OC(O)(C(=O)O)C[C@H](O)[C@H]1NC(=O)CO` (stereo partly drawn) [Neu5Gc8Me, reference compound], for which the “Utilization by Lst” value in [3] was “utilized by Lst”. Besides, the “FH binding to gonococci with NulO capped LNnT LOS” value (“FH binding to gonococci” for short) in data set [4] is “lack of detectable FH binding”.

In the case of `C[C@@H]1CN2c3c(cc4c(N5C(=O)OC[C@@H]5C)noc4c3F)CC3(C(=O)NC(=O)NC3=O)[C@H]2[C@H](C)O1` [Zoliflodacin, zoliflodacin], in the data set with N. gonorrhoeae [5], the “Treatment of uncomplicated urogenital infections” value was “appear promising” and the “Eradication of oropharyngeal infection” value was “failures to eradicate oropharyngeal infection”.

On to `CC(=O)N[C@@H]([C@@H]1O[C@](OP(=O)(O)OC[C@H]2O[C@@H](n3ccc(N)nc3=O)[C@H](O)[C@@H]2O)(C(=O)O)C[C@H](O)[C@H]1NC(C)=O)[C@@H](C)O` [CMP-Leg5,7Ac2], for which the Efficacy entry in data set [6] (1 µg/day intravaginally) was “ineffective”; in data set [6] (5 µg/day intravaginally) it was “progressively increasing efficacy; also recorded: cleared infection significantly faster”; in data set [6] (10 µg/day intravaginally) it was “progressively increasing efficacy; also recorded: cleared infection significantly faster”. The “Efficacy in clearing gonococcal colonization” value in the data set on N. gonorrhoeae H041 [7] is “equally efficacious”. For the same compound, the “First day with significantly lower CFU counts than saline control” value in the data set with N. gonorrhoeae H041 [7] is 1 days. Moreover, in the data set with N. gonorrhoeae F62 ΔlgtD [1], the “Prevention” value is recorded as “blocked CMP-Neu5Ac-mediated serum resistance when added after CMP-Neu5Ac”. For the same compound, the “AUC (log10 CFU)” value in the data set on N. gonorrhoeae [8] (strain 398078, 10 µg daily) was “zero”. Further, the “Detection of bacteria in treated animals on day 1” value in the data set on N. gonorrhoeae [8] (strain 398078, swabs taken 24 h after infection, 10 µg daily) is given as “unable to detect”. In addition, in the data set with N. gonorrhoeae [8] (strains F62 ΔlgtD and H041, 10 µg daily intravaginally), the “Efficacy (rate of clearance and bacterial burden compared to saline)” value is reported as “effective against both strains”. The “Percentage of intact CMP-NulO relative to t0” value is reported as “Greater than 90%” in [9] (6 weeks at 4 °C, pH 7); “greater than 50%” in data set [9] (1 h, pH 4 (data not shown)); 4% in data set [9] (4 h, pH 4, 37 °C); “about 54%” in [9] (24 h at 37 °C, pH 5); “Greater than 90%” in [9] (3 days at 20 °C, pH 7). Further, in [9] (descending order: CMP-Leg5,7Ac2, CMP-Neu5Ac9N3, CMP-Neu5Ac, CMP-Kdn, pH 4-7, 4-37 °C), the “Relative stability over all test conditions” value is on record as “most stable”. Further, the “Duration and burden of vaginal colonization of multidrug-resistant N. gonorrhoeae in mice” value with N. gonorrhoeae H041 [10] is “decreased the duration and reduced the burden of vaginal colonization”.

With `C=CC1=C(C(=O)O)N2C(=O)[C@@H](NC(=O)/C(=N\OCC(=O)O)c3csc(N)n3)[C@H]2SC1` [cefixime], the MIC in the data set with N. gonorrhoeae [11] (strain SD-1) is 0.125 µg/mL (≈ 0.276 µM).

Regarding `CC(=O)NC1C(OC(C)=O)CC(OP(=O)(O)OCC2OC(n3ccc(N)nc3=O)C(O)C2O)(C(=O)O)OC1C(O)C(O)CO` (stereo not drawn) [CMP-Neu4,5Ac2], in the data set on N. gonorrhoeae F62 ΔlgtD [12], the “Migration of LOS on silver-stained 16.5% Tricine gel” value is “no change in migration of LOS”.

For the compound `CC(=O)N[C@H]([C@@H]1O[C@](OP(=O)(O)OC[C@H]2O[C@@H](n3ccc(N)nc3=O)[C@H](O)[C@@H]2O)(C(=O)O)C[C@H](O)[C@@H]1NC(C)=O)[C@H](C)O` [CMP-Pse5,7Ac2], the “Utilization by Lst” value in data set [3] is listed as “not utilized by Lst”.

Take `CC(=O)N[C@H]1[C@H]([C@H](O)[C@H](O)CN=[N+]=[N-])OC(OP(=O)(O)OC[C@H]2O[C@@H](n3ccc(N)nc3=O)[C@H](O)[C@@H]2O)(C(=O)O)C[C@@H]1O` (stereo partly drawn) [CMP-Neu5Ac9N3]: in the data set on N. gonorrhoeae H041 [7], the “Efficacy in clearing gonococcal colonization” value is given as “equally efficacious; also recorded: as efficacious as CMP-Leg5,7Ac2” and the “First day with significantly lower CFU counts than saline control” value was found to be 2 days.

Turning to `O=c1ccc2ncc(=O)n3c2n1C[C@H]3CN1CCC(NCc2cc3c(cn2)OCCC3)CC1` [gepotidacin], in the data set with N. gonorrhoeae [5], the “Treatment of uncomplicated urogenital infections” value was “appear promising” and the “Eradication of oropharyngeal infection” value is listed as “failures to eradicate oropharyngeal infection”.

As to `O=C(CO)N[C@H]1[C@H]([C@H](O)[C@H](O)CO)OC(O)(C(=O)O)C[C@@H]1O` (stereo partly drawn) [Neu5Gc, reference compound], the “Utilization by Lst” value in data set [3] is on record as “utilized by Lst”. Further, in [4], the “FH binding to gonococci” value is given as “no impact”.

With `CC(=O)N[C@@H]([C@@H]1O[C@](O)(C(=O)O)C[C@H](O)[C@H]1NC(C)=O)[C@@H](C)O` [Leg5,7Ac2], the “Utilization by Lst” value in data set [3] was “utilized by Lst”. The “FH binding to gonococci” value in data set [4] is on record as “lack of detectable FH binding”. Moreover, the “FH binding compared with unsialylated bacteria” value in [13] (F62 ΔlgtD grown with the CMP-NulO, NulO substituted LOS) was “did not bind FH above levels seen with unsialylated bacteria”. The “Effect of NulO incorporation into LOS on bacterial resistance to complement” value in the data set with N. gonorrhoeae F62 ΔlgtD [14] is given as “did not enhance bacterial resistance to complement”.

For the compound `CC[C@H]1OC(=O)[C@@](C)(F)C(=O)[C@H](C)[C@@H](O[C@@H]2O[C@H](C)C[C@H](N(C)C)[C@H]2O)[C@](C)(OC)C[C@@H](C)C(=O)[C@H](C)[C@H]2N(CCCCn3cc(-c4cccc(N)c4)nn3)C(=O)O[C@]12C` [Solithromycin, solithromycin], the “Non-inferiority versus ceftriaxone plus azithromycin” value in the data set with N. gonorrhoeae [5] (phase III trial) is “failed to meet non-inferiority criteria”.

As to `CC(=O)N[C@H]1[C@H]([C@H](O)[C@H](O)COC(C)=O)O[C@@](OP(=O)(O)OC[C@H]2O[C@@H](n3ccc(N)nc3=O)[C@H](O)[C@@H]2O)(C(=O)O)C[C@@H]1O` [CMP-Neu5,9Ac2], the “Efficacy in clearing gonococcal colonization” value in the data set with N. gonorrhoeae H041 [7] is listed as “ineffective”. The “Prevention” value in the data set with N. gonorrhoeae F62 ΔlgtD [1] is given as “rendered F62 ΔlgtD susceptible to 10% NHS, but not 3.3% NHS”.

For the compound `O=C(O)C(=O)C[C@H](O)[C@@H](O)[C@@H](O)[C@H](O)[C@H](O)CO` [Kdn, 3-deoxy-D-glycero-D-galacto-nonulosonic acid], the “FH binding (fluorescence) relative to that seen with Neu5Ac substituted LOS” value in data set [13] (setting [15]) was ~ 60% and ~ 62%. The “Decrease in FH binding fluorescence relative to Neu5Ac” value in data set [13] is on record as ~ 40%.

For `Nc1ccn([C@@H]2O[C@H](COP(=O)(O)O[C@@]3(C(=O)O)C[C@H](O)[C@@H](O)[C@H]([C@H](O)[C@H](O)CO)O3)[C@@H](O)[C@H]2O)c(=O)n1` [CMP-Kdn, CMP-ketodeoxynonulosonate], in the data set on N. gonorrhoeae H041 [7], the “Efficacy in clearing gonococcal colonization” value was “equally efficacious; also recorded: as efficacious as CMP-Leg5,7Ac2” and the “First day with significantly lower CFU counts than saline control” value worked out at 2 days. Moreover, the “Prevention” value in the data set with N. gonorrhoeae F62 ΔlgtD [1] is recorded as “effectively prevented Neu5Ac-mediated serum resistance only when added first”. Moreover, the “Substrate for Lst” value in data set [2] is recorded as “served as substrates for Lst”.

As to `[N-]=[N+]=N[C@@H]([C@H](O)[C@H](O)[C@@H](O)CC(=O)C(=O)O)[C@H](O)CO` [Kdn7N3, 3,7-dideoxy-7-azido-D-glycero-D-galacto-nonulosonic acid], the “FH binding (fluorescence) relative to that seen with Neu5Ac substituted LOS” value in data set [13] (setting [15]) is ~ 60% and ~ 62%.

For the compound `CC(=O)N[C@H]1[C@H]([C@H](O)[C@H](O)COC(C)=O)OC(O)(C(=O)O)C[C@@H]1O` (stereo partly drawn) [Neu5,9Ac2], in data set [13] (setting [15]), the “FH binding (fluorescence) relative to that seen with Neu5Ac substituted LOS” value is given as ~ 30%. The “Decrease in FH binding fluorescence relative to Neu5Ac” value in data set [13] was ~ 70%.

As for `CC(=O)N[C@H]1[C@H]([C@H](O)[C@H](O)CN=[N+]=[N-])OC(O)(C(=O)O)C[C@@H]1O` (stereo partly drawn) [Neu5Ac9N3], in [3], the “Utilization by Lst” value is recorded as “utilized by Lst”. The “FH binding to gonococci” value in data set [4] is “lack of detectable FH binding”. Besides, in the data set with N. gonorrhoeae F62 ΔlgtD [14], the “Effect of NulO incorporation into LOS on bacterial resistance to complement” value is on record as “did not enhance bacterial resistance to complement”.

For the compound `CO/N=C(\C(=O)N[C@@H]1C(=O)N2C(C(=O)O)=C(CSc3nc(=O)c(=O)[nH]n3C)CS[C@H]12)c1csc(N)n1` [ceftriaxone], the MIC with N. gonorrhoeae [11] (strain CTX-r Spain) is more than 2 µg/mL; with N. gonorrhoeae [11] (strain H041 (WHO X)) it was 2 to 4 µg/mL; in the data set on N. gonorrhoeae [11] (strain SD-1), 0.094 µg/mL (≈ 0.169 µM); with N. gonorrhoeae [11] (strain UMNJ60_06UM (NJ-60)), 0.38 µg/mL (≈ 0.685 µM).
